Results reported in article PMC7195562 (Journal of Advanced Research, 2020).
Read-outs that look alike come from different tables or passages of the source. Ends that are not written are not given here. Peptide text beside a SMILES is read from it.

B2: NS3 domain of HCV genotype-4 (domain or fragment)
chain: APITAYAQQTRGLFSTIVTSLTGRDTNENCGEVQVLSTATQSFLGTAVNGVMWTVYHGAGAKTISGPKGPVNQMYTNVDQDLVGWPAPPGVRSLAPCTCGSADLYLVTRHADVIPVRRRGDTRGALLSPRPISILKGSSGGPLLCPMGHRAGIFRAAVCTRGVAKAVDFVPVESLETTMRSP

Tests used:
[1] = tested on: NS3 domain of HCV genotype-4; test: Differential static light scattering; type: binding
NS3 genotype-4 = molecular target: T1, NS3 genotype-4 (Hepatitis C virus genotype 4a, UniProt O39929); test: Fluorescence anisotropy, dissociation constant of FITC-NS4A with NS3; type: binding, HCV genotype-4
T1 sequence (O39929 1027-1657 limits assumed): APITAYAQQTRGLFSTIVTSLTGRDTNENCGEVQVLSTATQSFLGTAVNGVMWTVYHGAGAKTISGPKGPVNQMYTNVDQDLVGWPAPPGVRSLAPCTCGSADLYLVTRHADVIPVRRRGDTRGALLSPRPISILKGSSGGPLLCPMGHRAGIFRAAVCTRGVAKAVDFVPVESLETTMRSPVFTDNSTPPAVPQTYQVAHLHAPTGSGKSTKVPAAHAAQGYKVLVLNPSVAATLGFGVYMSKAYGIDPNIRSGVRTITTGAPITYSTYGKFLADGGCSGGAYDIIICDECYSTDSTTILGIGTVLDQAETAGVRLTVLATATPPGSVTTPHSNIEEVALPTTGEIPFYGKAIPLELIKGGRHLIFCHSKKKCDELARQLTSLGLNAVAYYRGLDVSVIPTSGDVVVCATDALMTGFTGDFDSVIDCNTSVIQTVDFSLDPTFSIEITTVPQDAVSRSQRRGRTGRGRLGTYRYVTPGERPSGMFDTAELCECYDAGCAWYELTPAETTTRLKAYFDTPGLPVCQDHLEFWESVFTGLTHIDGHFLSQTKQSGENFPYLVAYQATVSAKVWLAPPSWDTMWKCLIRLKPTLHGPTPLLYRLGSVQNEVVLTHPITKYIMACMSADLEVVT
Outline: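 His-tagged HCV-4 NS3 domain (expressed in E. coli Rosetta (DE3) pLysS, Ni-NTA purified) serially diluted in 20 mM HEPES, 10 mM DTT, 200 mM NaCl, pH 7.6, with 0.1 µM FITC-labelled NS4A 21'-34' core peptide. Shaken at room temperature for 15, 45, 90 and 120 min. Fluorescence anisotropy read at 480/520 nm. Kd fitted with a single-binding-site model at 90 min.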

[2] = molecular target: B2; test: differential static light scattering
[3] = molecular target: B2; test: differential static light scattering
[4] = molecular target: B2; test: differential static light scattering
[5] = molecular target: B2; test: differential static light scattering
[6] = molecular target: B2; test: differential static light scattering
[7] = molecular target: B2; test: differential static light scattering
[8] = molecular target: B2; test: differential static light scattering
[9] = molecular target: T2, fluorescein isothiocyanate-labeled NS4A(21'-34') core peptide (hepatitis C virus, also: FITC label, position not given here); test: fluorescence polarisation
T2 peptide: KKGSVVIVGRIVLSGKK

## GSxG23VIVGRIVLSG [Pep-15]
[1]; 2:1 ratio, room temperature, 2 h
  Tagg shift higher than that of the native NS4A: 1.07 °C
[1]; all conditions (Fig. S6)
  binding affinity by DSLS compared with the native peptide: higher binding affinity than the native peptide

## CC[C@H](C)[C@H](NC(=O)[C@H](CCCNC(=N)N)NC(=O)CNC(=O)[C@@H](NC(=O)[C@@H](NC(=O)[C@@H](NC(=O)[C@@H](NC(=O)[C@H](CO)NC(=O)CNC(=O)[C@H](CCCCN)NC(=O)[C@@H](N)CCCCN)C(C)C)C(C)C)[C@@H](C)CC)C(C)C)C(=O)N[C@H](C(=O)N[C@@H](CC(C)C)C(=O)N[C@@H](CO)C(=O)NCC(=O)N[C@@H](CCCCN)C(=O)N[C@@H](CCCCN)C(=O)O)C(C)C [NS4A] (H-KKGSVVIVGRIVLSGKK-OH)
NS3 genotype-4
  Kd: 169 ± 3.7 nM

B1: native NS4A(21'-34') core peptide (KK-GSVVIVGRIVLSG-KK) (peptide)
peptide: KKGSVVIVGRIVLSGKK
[2]
  ΔTagg: 1.97 °C
[3]
  ΔTagg: 2.83 °C
[4]
  ΔTagg: 2.09 °C
[5]
  ΔTagg: 1.71 °C
[6]
  ΔTagg: 0.998 °C
[7]
  ΔTagg: 3.16 °C
[8]
  ΔTagg: 1.62 °C

## B2
[9]
  Kd: 169 ± 3.7 nM
